Our source for the Activity values is ChEMBL document CHEMBL1149906, “Perennisosides I-VII, acylated triterpene saponins with antihyperlipidemic activities from the flowers of Bellis perennis” (2008).

What all share (type): functional
Experiment [1] has as its system Mus musculus. Briefly: Inhibition of serum triglyceride elevation in olive oil-treated ddY mouse at 500 mg/kg, po after 6 hrs.
Experiment [2] concerns Mus musculus. Kind of experiment: Inhibition of serum triglyceride elevation in olive oil-treated ddY mouse at 125 mg/kg, po after 2 hrs.
For experiment [3], the system named is Mus musculus. Briefly: Inhibition of serum triglyceride elevation in olive oil-treated ddY mouse at 125 mg/kg, po after 4 hrs.
Experiment [4] has as its system Mus musculus. Briefly: Inhibition of serum triglyceride elevation in olive oil-treated ddY mouse at 250 mg/kg, po after 4 hrs.
For experiment [5], the system named is Mus musculus. Kind of experiment: Inhibition of serum triglyceride elevation in olive oil-treated ddY mouse at 500 mg/kg, po after 4 hrs.
The test system of experiment [6] is Mus musculus. Briefly: Inhibition of serum triglyceride elevation in olive oil-treated ddY mouse at 250 mg/kg, po after 2 hrs.
For experiment [7], the system named is Mus musculus. Briefly: Inhibition of serum triglyceride elevation in olive oil-treated ddY mouse at 125 mg/kg, po after 6 hrs.
Experiment [8] deals with Mus musculus. Kind of experiment: Inhibition of serum triglyceride elevation in olive oil-treated ddY mouse at 250 mg/kg, po after 6 hrs.
The test system of experiment [9] is Mus musculus. Briefly: Inhibition of serum triglyceride elevation in olive oil-treated ddY mouse at 500 mg/kg, po after 2 hrs.
Experiment [10] relates to Mus musculus. Briefly: Inhibition of serum triglyceride elevation in olive oil-treated ddY mouse at 6.25 mg/kg, po after 2 hrs.
In experiment [11] the test system is Mus musculus. Briefly: Inhibition of serum triglyceride elevation in olive oil-treated ddY mouse at 6.25 mg/kg, po after 4 hrs.
Experiment [12] has as its system Mus musculus. Kind of experiment: Inhibition of serum triglyceride elevation in olive oil-treated ddY mouse at 6.25 mg/kg, po after 6 hrs.
The subject of experiment [13] is Mus musculus. Briefly: Inhibition of serum triglyceride elevation in olive oil-treated ddY mouse at 12.5 mg/kg, po after 6 hrs.
Experiment [14] deals with Mus musculus. Kind of experiment: Inhibition of serum triglyceride elevation in olive oil-treated ddY mouse at 25 mg/kg, po after 6 hrs. An outline of the steps:
(§1)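 Male ddY mice (25–30 g) fasted 24–26 h with free access to water, kept conscious. Test sample given orally, then olive oil 5 mL/kg po 30 min later. Blood drawn from the infraorbital venous plexus 2, 4 and 6 h after the olive oil. Serum TG measured by an enzymatic kit; n = 6 per group; means ± SEM.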

For experiment [15], the system named is Mus musculus. Briefly: Inhibition of serum triglyceride elevation in olive oil-treated ddY mouse at 12.5 mg/kg, po after 4 hrs.
The test system of experiment [16] is Mus musculus. Briefly: Inhibition of serum triglyceride elevation in olive oil-treated ddY mouse at 12.5 mg/kg, po after 2 hrs.
The subject of experiment [17] is Mus musculus. Kind of experiment: Inhibition of serum triglyceride elevation in olive oil-treated ddY mouse at 25 mg/kg, po after 2 hrs. In short, it runs like this:
as §1

Experiment [18] concerns Mus musculus. Briefly: Inhibition of serum triglyceride elevation in olive oil-treated ddY mouse at 25 mg/kg, po after 4 hrs. In short, it runs like this: as §1
The subject of experiment [19] is Mus musculus. Briefly: Inhibition of serum triglyceride elevation in olive oil-treated ddY mouse at 50 mg/kg, po after 6 hrs. In short, it runs like this: as §1
Experiment [20] relates to Mus musculus. Kind of experiment: Inhibition of serum triglyceride elevation in olive oil-treated ddY mouse at 50 mg/kg, po after 2 hrs. An outline of the steps: as §1
The subject of experiment [21] is Mus musculus. Briefly: Inhibition of serum triglyceride elevation in olive oil-treated ddY mouse at 100 mg/kg, po after 2 hrs. In short, it runs like this:
as §1

The subject of experiment [22] is Mus musculus. Kind of experiment: Inhibition of serum triglyceride elevation in olive oil-treated ddY mouse at 50 mg/kg, po after 4 hrs. In short, it runs like this:
as §1

The subject of experiment [23] is Mus musculus. Kind of experiment: Inhibition of serum triglyceride elevation in olive oil-treated ddY mouse at 100 mg/kg, po after 4 hrs. An outline of the steps: as §1
The subject of experiment [24] is Mus musculus. Kind of experiment: Inhibition of serum triglyceride elevation in olive oil-treated ddY mouse at 100 mg/kg, po after 6 hrs. An outline of the steps: as §1

Structures are written as SMILES.

On to `CCOC(=O)C(C)(C)Oc1ccc(Cl)cc1` [CLOFIBRATE], for which the Activity in the experiment on Mus musculus [1] worked out at 373.5 mg/dL; with Mus musculus [2], 377.5 mg/dL; in the experiment with Mus musculus [3] it was 295 mg/dL; in the experiment on Mus musculus [4], 340.5 mg/dL; in the experiment with Mus musculus [5], 239.7 mg/dL; in the experiment on Mus musculus [6], 441.2 mg/dL. The figures for the Activity in the experiment with Mus musculus [7], in the experiment with Mus musculus [8] and in the experiment on Mus musculus [9] were 333.4 mg/dL, 443.3 mg/dL and 318.2 mg/dL, respectively.

For the compound `CCCCCCCCCCC[C@@H](C[C@@H]1OC(=O)[C@H]1CCCCCC)OC(=O)[C@H](CC(C)C)NC=O` [ORLISTAT], the Activity in the experiment with Mus musculus [10] is 266.4 mg/dL; in the experiment with Mus musculus [11], 179.3 mg/dL; with Mus musculus [12], 155.6 mg/dL; with Mus musculus [13], 189.7 mg/dL; in the experiment on Mus musculus [14], 140.1 mg/dL; in the experiment with Mus musculus [15] it was 176 mg/dL. In addition, the Activity stood at 187.9 mg/dL in the experiment on Mus musculus [16], 158.9 mg/dL in the experiment with Mus musculus [17] and 132.2 mg/dL with Mus musculus [18].

Regarding `CC(=O)OC[C@H]1O[C@@H](OC(=O)[C@]23CCC(C)(C)C[C@H]2C2=CC[C@@H]4[C@@]5(C)C[C@H](O)[C@H](O)[C@@](C)(COC(C)=O)[C@@H]5CC[C@@]4(C)[C@]2(C)CC3)[C@H](O[C@@H]2O[C@@H](C)[C@H](O)[C@@H](O)[C@H]2O)[C@@H](O[C@@H]2O[C@H](CO)[C@H](O)[C@H](O)[C@H]2O)[C@@H]1O` [PERENNISOSIDE II], the Activity in the experiment on Mus musculus [19] stood at 104.6 mg/dL; in the experiment on Mus musculus [20], 232.5 mg/dL; with Mus musculus [21] it was 179.4 mg/dL; in the experiment on Mus musculus [14] it was 87 mg/dL; in the experiment on Mus musculus [22], 180.4 mg/dL; in the experiment on Mus musculus [17] it was 204.6 mg/dL. The Activity with Mus musculus [18] turned out to be 147 mg/dL; with Mus musculus [23] it was 155.6 mg/dL; with Mus musculus [24], 80.6 mg/dL.

In the case of `CC(=O)OC[C@H]1O[C@@H](OC(=O)[C@]23CCC(C)(C)C[C@H]2C2=CC[C@@H]4[C@@]5(C)C[C@H](O)[C@H](O)[C@@](C)(COC(C)=O)[C@@H]5CC[C@@]4(C)[C@]2(C)CC3)[C@H](O[C@@H]2O[C@@H](C)[C@H](O)[C@@H](O)[C@H]2O)[C@@H](O[C@@H]2O[C@H](CO)[C@@H](O)[C@H](O)[C@H]2O)[C@@H]1O` [PERENNISOSIDE I], the Activity in the experiment with Mus musculus [19] was determined as 203.7 mg/dL; in the experiment with Mus musculus [20], 326.9 mg/dL; with Mus musculus [21], 135.7 mg/dL; in the experiment on Mus musculus [14], 222.7 mg/dL; in the experiment with Mus musculus [22], 355.8 mg/dL; in the experiment on Mus musculus [17], 337 mg/dL. Also, the figures for the Activity in the experiment on Mus musculus [18], in the experiment on Mus musculus [23] and in the experiment with Mus musculus [24] were 357.7 mg/dL, 278.7 mg/dL and 208.2 mg/dL, respectively.
